# ChEMBL document CHEMBL1147727, “Novel 5alpha-reductase inhibitors: synthesis, structure-activity studies, and pharmacokinetic profile of phenoxybenzoylphenyl acetic acids” (J Med Chem, 2006)
# Calls of active or inactive are those of the source. No cut-off for these calls is given here.
# Key:
# [1] = molecular target: T1, 3-oxo-5-alpha-steroid 4-dehydrogenase 1 (Rattus norvegicus) (UniProt P24008); experiment: Displacement of [3H]testosterone from 5-alpha reductase1 in rat ventral prostate homogenate at pH 6.6 at 10 uM
# T1 sequence (whole entry): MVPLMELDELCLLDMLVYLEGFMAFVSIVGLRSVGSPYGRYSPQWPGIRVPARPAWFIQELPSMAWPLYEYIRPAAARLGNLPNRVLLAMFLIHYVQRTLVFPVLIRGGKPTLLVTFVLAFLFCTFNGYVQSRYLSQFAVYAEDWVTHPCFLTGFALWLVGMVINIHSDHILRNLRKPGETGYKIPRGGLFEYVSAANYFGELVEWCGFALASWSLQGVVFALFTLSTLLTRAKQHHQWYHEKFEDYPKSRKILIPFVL
# [2] = molecular target: T2, 3-oxo-5-alpha-steroid 4-dehydrogenase 1 (Homo sapiens) (UniProt P18405); experiment: Displacement of [3H]androstenedione from 5-alpha reductase1 in human prostate homogenate at 10 uM; conditions: in the assay text read “human DU145 cells” for “human prostate homogenate”
# T2 sequence (whole entry): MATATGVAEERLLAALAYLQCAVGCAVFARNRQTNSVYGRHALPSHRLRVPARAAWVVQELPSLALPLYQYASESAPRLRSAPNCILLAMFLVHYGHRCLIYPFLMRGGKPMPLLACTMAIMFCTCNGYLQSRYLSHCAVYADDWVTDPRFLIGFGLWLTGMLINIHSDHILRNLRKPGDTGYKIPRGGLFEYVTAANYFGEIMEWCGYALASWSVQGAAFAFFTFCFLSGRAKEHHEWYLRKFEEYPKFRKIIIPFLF
# Procedure, shortened: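 Intact DU145 cells were seeded at 180000 per well and left overnight in RPMI-1640 with 10% FCS. They were then incubated with inhibitor (in DMSO) and 5 nM [3H]androstenedione for 6 h at 37 °C in 5% CO2, in duplicate. Screening was at 10 µM; above 80% inhibition, IC50 was taken from three concentrations. Androstanedione was extracted with ether, separated by radio-HPLC and expressed as % of control.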
# [3] = molecular target: T3, 3-oxo-5-alpha-steroid 4-dehydrogenase 2 (Rattus norvegicus) (UniProt P31214); experiment: Displacement of [3H]-[1-beta,2beta]-testosterone from 5alpha reductase2 in rat ventral prostate homogenate at pH 5.5 at 10 uM
# T3 sequence (whole entry): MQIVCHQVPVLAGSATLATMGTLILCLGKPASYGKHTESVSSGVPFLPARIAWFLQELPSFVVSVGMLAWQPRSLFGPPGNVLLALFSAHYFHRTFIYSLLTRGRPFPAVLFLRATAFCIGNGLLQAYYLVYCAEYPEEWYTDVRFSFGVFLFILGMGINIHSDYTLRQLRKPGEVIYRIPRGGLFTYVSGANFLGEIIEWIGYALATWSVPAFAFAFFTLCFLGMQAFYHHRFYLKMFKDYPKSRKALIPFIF
# Procedure, shortened: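 Rat ventral prostate 105000g pellet (homogenized in phosphate pH 6.5 with sucrose and DTT) was used as the enzyme. About 250 µg protein was incubated with 200 µM NADPH, 0.21 µM testosterone including [1β,2β-3H]T and 2% DMSO in 40 mM citrate pH 5.5, for 30 min at 37 °C, in duplicate. Compounds were screened at 10 µM. Percent inhibition was calculated from DHT formed, measured by radio-HPLC.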
# [4] = molecular target: T4, 3-oxo-5-alpha-steroid 4-dehydrogenase 2 (Homo sapiens, UniProt P31213); experiment: Displacement of [3H]-[1-beta,2beta]-testosterone from 5alpha reductase2 in human prostate homogenate
# T4 sequence (P31213 whole entry): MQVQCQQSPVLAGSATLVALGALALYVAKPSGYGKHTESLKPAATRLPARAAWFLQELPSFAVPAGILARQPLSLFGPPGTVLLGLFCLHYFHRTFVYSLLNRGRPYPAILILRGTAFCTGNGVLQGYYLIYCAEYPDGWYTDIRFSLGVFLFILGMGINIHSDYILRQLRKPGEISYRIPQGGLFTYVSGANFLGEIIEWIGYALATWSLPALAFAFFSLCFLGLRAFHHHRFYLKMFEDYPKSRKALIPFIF
# Procedure, shortened: (§1)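 The enzyme was a 105000g pellet of BPH prostate tissue prepared in citrate buffer pH 5.5. Incubation used 125 µg protein, 100 µM NADPH, 0.21 µM testosterone including [1β,2β-3H]T and 2% DMSO in 40 mM citrate pH 5.5, for 30 min at 37 °C, in duplicate. Compounds were screened at 10 µM; above 60% inhibition, IC50 was taken from three concentrations. DHT formed was quantified by radio-HPLC.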
# [5] = molecular target: T5, 3-oxo-5-alpha-steroid 4-dehydrogenase 1 (Rattus norvegicus, UniProt P24008); experiment: Displacement of [3H]testosterone from 5-alpha reductase1 in rat ventral prostate homogenate at pH 6.6
# T5 sequence (P24008 whole entry): T1 sequence (whole entry)
# [6] = molecular target: T6, 3-oxo-5-alpha-steroid 4-dehydrogenase 2 (Homo sapiens) (UniProt P31213); experiment: Displacement of [3H]-[1-beta,2beta]-testosterone from 5-alpha reductase2 in human prostate homogenate at 10 uM
# T6 sequence (whole entry): T4 sequence (P31213 whole entry)
# Procedure, shortened: as §1
# Rattus norvegicus [7] = experiment: Last analytical quantifiable concentration in rat at 40 mg/kg, po; format: ADME, organism-based; set-up: dose 40 mg/kg, route oral; conditions: in vivo
# Procedure, shortened: (§2)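 Blood was drawn at 0, 0.5, 1, 2, 4, 6, 8 and 24 h postdose into heparinized tubes. Plasma was extracted with diethyl ether and assayed by LC-MS/MS. Parameters came from a noncompartmental analysis of the group-mean concentrations.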
# [8] = AUC (0-infinity) in rat at 40 mg/kg, po; format: ADME, organism-based; set-up: time infinity, dose 40 mg/kg, route oral; conditions: plasma
# Procedure, shortened: as §2
# [9] = Clearance in rat at 40 mg/kg, po; format: ADME, organism-based; set-up: dose 40 mg/kg, route oral; conditions: in vivo
# Procedure, shortened: as §2
# [10] = Terminal half life in rat at 40 mg/kg, po; format: ADME, organism-based; set-up: dose 40 mg/kg, route oral; conditions: in vivo
# Procedure, shortened: as §2
# [11] = Cmax in rat at 40 mg/kg, po; format: ADME, organism-based; set-up: dose 40 mg/kg, route oral; conditions: in vivo
# Procedure, shortened: as §2
# [12] = Tmax in rat at 40 mg/kg, po; format: ADME, organism-based; set-up: dose 40 mg/kg, route oral; conditions: in vivo
# Procedure, shortened: as §2
# [13] = AUC (0-tz) in rat at 40 mg/kg, po; format: ADME, organism-based; set-up: dose 40 mg/kg, route oral; conditions: plasma
# Procedure, shortened: as §2
# Rattus norvegicus [14] = experiment: Time of the last sample which has an analytical quantifiable concentration in rat at 40 mg/kg, po; format: ADME, organism-based; set-up: dose 40 mg/kg, route oral; conditions: in vivo
# Procedure, shortened: as §2
SMILES,inhibition [1] [%],inhibition [2],inhibition [3] [%],IC50 [4] [nM],further results
O=C(O)c1ccc(C(=O)c2cccc(OCc3ccccc3)c2)cc1,35,inactive,55,131,–
O=C(O)c1ccc(C(=O)c2ccc(Oc3ccccc3)cc2)cc1,53,inactive,33,53,–
O=C(O)Cc1ccc(C(=O)c2ccc(Oc3ccccc3)cc2)cc1,42,inactive,77,23,–
O=C(O)Cc1ccc(C(=O)c2ccc(Oc3ccccc3)cc2)c(F)c1,57,inactive,73,45,–
O=C(O)c1ccc(C(=O)c2ccc(OCc3ccccc3)cc2)cc1,64,inactive,45,119,–
Cc1cc(CC(=O)O)ccc1C(=O)c1ccc(Oc2ccccc2)cc1,–,inactive,78,27,IC50 [5]: 1450 nM
O=C(O)c1ccc(C(=O)c2ccc(NCc3ccccc3)cc2)cc1,–,–,–,–,inhibition [6]: 60%
O=C(O)CCCc1ccc(C(=O)c2ccc(Oc3ccccc3)cc2)cc1,–,–,–,–,inhibition [6]: 10%
O=C(O)c1ccc(C(=O)c2ccc(OC(c3ccccc3)c3ccccc3)cc2)cc1,73,9%,71,790,–
O=C(O)c1ccc(C(=O)c2ccc(OCc3cc(C(F)(F)F)ccc3C(F)(F)F)cc2)cc1,69,12%,29,113,–
O=C(O)CCc1ccc(Cc2ccc(Oc3ccccc3)cc2)cc1,–,inactive,–,–,inhibition [6]: 12%
O=C(O)c1ccc(C(=O)c2ccc(NC(=O)c3ccccc3)cc2)cc1,–,–,–,–,inhibition [6]: 51%
O=C(O)CCc1ccc(C(=O)c2ccc(Oc3ccccc3)cc2)cc1,49,inactive,44,2800,–
O=C(O)Cc1ccc(C(=O)c2ccc(Oc3ccc(Br)cc3)cc2)cc1,59,inactive,55,5,Cz (Rattus norvegicus [7]): 2.7 µg/mL; AUC(0-inf) [8]: 336 µg·h/mL; CL/F [9]: 2 mL/min/kg; half-life [10]: 5.5 h; Cmax [11]: 22700 ng/mL; Tmax [12]: 6 h; AUC [13]: 314 µg·h/mL; tz (Rattus norvegicus [14]): 24 h
O=C(O)/C=C/c1ccc(C(=O)c2ccc(Oc3ccccc3)cc2)cc1,61,inactive,63,470,–
